Shown are actives, neighbours in structure and some others; about 2.9% of the full set was active somewhere.
UBC13 inh = inhibitors of human UBC13 polyubiquitin chain formation | TR-FRET | P61088 | inhibition, % at 20 µM | AID 485273 | actives 0.47% (n = 330,000); in the data active = inhibition above about 45%, passing the limit was not always enough
Apaf-1 inh = human Apaf-1 inhibition; reconstituted apoptosome caspase-3 activity, DEVD-Rh110 fluorescence; O14727; actives 0.71% (n = 330,000); inhibition, % at 20 µM; active = inhibition of at least 40% at 20 µM;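 note: plate controls were DMSO wells for no effect and DEVD-CHO caspase inhibitor wells for full effect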
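Material: reconstituted apoptosome with Apaf-1, cytochrome c, caspase-9, procaspase-3, dATP / Buffer or medium: pH 7.5 Hepes buffer with CHAPS, BSA, DTT / Also added: cytochrome c with DEVD-Rh110 / Schedule: compound with Apaf-1, dATP, procaspase-3 30 min, then 50 min reaction, room temperature / Technique: rhodamine 110 fluorescence at Ex 480/Em 540 nm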
ZTA counter = counter-screen for EBNA-1 inhibitors: inhibitors of Epstein-Barr virus ZTA; P03206; ZTA-DNA binding, fluorescence polarization; inhibition, % at 11 µM; actives 0.15% (n = 320,000); in the data active = inhibition above about 33%
Target sequence (P03206 whole entry, looked up): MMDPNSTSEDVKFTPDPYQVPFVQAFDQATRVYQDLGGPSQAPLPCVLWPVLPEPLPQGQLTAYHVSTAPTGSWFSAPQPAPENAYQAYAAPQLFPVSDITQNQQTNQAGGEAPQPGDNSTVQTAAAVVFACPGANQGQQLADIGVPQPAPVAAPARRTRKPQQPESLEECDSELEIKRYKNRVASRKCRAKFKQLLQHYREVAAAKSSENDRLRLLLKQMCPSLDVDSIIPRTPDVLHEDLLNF
PfG6PD inh = PfG6PD (Plasmodium falciparum) enzyme inhibition; PfGluPho enzyme, NADPH resazurin-diaphorase fluorescence; inhibition, % at 20 µM; actives 0.78% (n = 350,000); AID 504690;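 active = inhibition reaching at least a set limit at 20 µM in the primary screen, cut at about 59% in these data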;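 note: 0% = DMSO wells with substrate and 100% = DMSO wells lacking glucose-6-phosphate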
EBNA-1 inhibitor = blocks EBNA-1 binding to DNA; EBNA-1 DNA binding, fluorescence polarization; inhibition, % at 14.8 µM; actives 0.34% (n = 300,000); AID 1950; in the data active = inhibition above about 28%
PfM18AAP inh-1 = blocks P. falciparum M18 aspartyl aminopeptidase; recombinant PfM18AAP, H-Glu-NHMec fluorogenic cleavage; inhibition, % at 7.35 µM; actives 1.2% (n = 290,000);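 active = inhibition above the campaign mean inhibition over all tested compounds plus 3 SD, cut at about 28% in these data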;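 note: 0% = plate median of test compound wells and 100% = 2 mM ZnCl2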
PfM18AAP inh-2 = confirmation of Plasmodium falciparum M18 aspartyl aminopeptidase inhibitors; AID 2170; inhibition, % at 7.35 µM; actives 28% (n = 2,400); shares compounds with PfM18AAP inh-1; recombinant PfM18AAP, H-Glu-NHMec fluorogenic cleavage;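 active = mean inhibition over replicate wells above the hit cutoff set for the earlier primary screen, cut at about 29% in these data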;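 note: 0% = median of test compound wells and 100% = 2 mM ZnCl2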
CTSL1 counter = Cathepsin L (human) inhibition, confirmation. shares compounds with PfM18AAP inh-1. purified cathepsin L1, Z-Leu-Arg-MCA fluorescence. inhibition, % at 5.96 µM. 2,400 tested, under 10 active. AID 2178;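 active = average inhibition across replicates above the hit cutoff set in the earlier primary screen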;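 note: 0% = median of test compound wells and 100% = Z-Phe-Ala-diazomethylketone 1 µM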
Target sequence (P07711 whole entry, looked up): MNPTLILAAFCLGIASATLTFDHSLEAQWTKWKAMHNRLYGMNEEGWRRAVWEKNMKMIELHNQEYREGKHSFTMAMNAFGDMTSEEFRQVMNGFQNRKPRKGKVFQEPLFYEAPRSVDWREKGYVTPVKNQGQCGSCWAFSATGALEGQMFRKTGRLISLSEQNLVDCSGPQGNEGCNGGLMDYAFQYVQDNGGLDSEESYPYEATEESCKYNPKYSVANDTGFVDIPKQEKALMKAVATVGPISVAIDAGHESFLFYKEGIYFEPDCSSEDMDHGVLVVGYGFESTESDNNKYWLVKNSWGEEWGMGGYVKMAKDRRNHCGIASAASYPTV
The depositor's hits bear a star; nt = no result given.

SMILES	UBC13 inh	Apaf-1 inh	ZTA counter	PfG6PD inh	EBNA-1 inhibitor	PfM18AAP inh-1	PfM18AAP inh-2	CTSL1 counter
CCn1c(COc2cccc(C)c2C)nnc1SCC(=O)Nc1cc(C)on1	6	-4	11	-6	22	-8	nt	nt
Cc1sc(NC(=S)NC(=O)CCc2ccccc2)c(C(N)=O)c1C	nt	nt	3	15	-4	-2	nt	nt
COc1ccc(NC(=O)CCN2CCC(C)CC2)cc1	-22	-3	-11	-4	-20	8	nt	nt
O=C(Nc1cccc(C(F)(F)F)c1)c1cc[n+]([O-])cc1	-3	11	-3	-8	-5	-9	nt	nt
Cc1ccccc1/C=N/N=C1/NC(=O)CCS1	1	-4	-9	16	-2	65*	-36	-1
COc1cccc(CNCCO)c1OCc1ccc(Cl)cc1	3	0	2	2	0	-17	nt	nt
CCn1c(SCC(=O)c2ccc(O)c(O)c2)nnc1-c1ccccc1	7	-1	0	-7	6	41*	27	-5
O=C1Nc2ccccc2/C1=N\N=C\c1ccc(O)c(O)c1	-152	8	0	-26	0	48*	47*	11
CCOC(=O)c1sc(N=NC2=C(O)CCCC2=O)c(C(=O)OCC)c1C	-116	26	-2	5	-1	35*	-41	2
O=[N+]([O-])c1cccc(-n2nnnc2CN2CCCC2)c1	8	-7	1	-3	2	0	nt	nt
CCCCC(CC)C(=O)NCc1ccc(F)cc1 (stereo unspecified)	-13	16	-9	-4	2	1	nt	nt
Oc1ccccc1N1CCN(c2ncccn2)CC1	-7	-23	-5	10	9	42*	-19	3
COc1ccc(CCN(Cc2cc3cccc(C)c3n3nnnc23)C(=O)c2ccncc2)cc1OC	43	2	-23	nt	-3	1	nt	nt
CCOCCCNC(=O)C1CCCN(S(=O)(=O)c2cccc3nsnc23)C1 (stereo unspecified)	-8	0	-17	8	7	7	nt	nt
Cc1cccc(NC(=O)c2sc3nc(-c4ccc(F)cc4)cn3c2C)n1	22	-4	4	23	2	7	nt	nt
O=[N+]([O-])c1ccc2[nH]c3nc4ccccc4nc3c2c1	-13	-16	-5	-4	-10	-4	nt	nt
COc1cccc2cc(C(=O)Nc3ccccc3C)/c(=N/O)oc12	2	-9	25	-5	12	49*	-21	1
COc1ccc(CSc2nncn2N)cc1Br	0	4	14	-6	3	6	nt	nt
FC(F)(F)c1nc2nc(Cl)c(Cl)nc2[nH]1	nt	nt	nt	-1	nt	nt	nt	nt
C[C@@H]1CN([C@@H](C)CO)C(=O)CCCn2nncc2CO[C@@H]1CN(C)C(=O)Cc1ccccc1	nt	nt	nt	-11	nt	nt	nt	nt
Cc1cc(C)nc(SCCc2ccncc2)n1	-20	4	4	42	-6	50*	-8	-3
O=c1c2ccccc2cnn1Cc1n[nH]c(=S)n1-c1ccc(Cl)cc1Cl	3	-2	4	nt	5	17	nt	nt
O=C(N/N=C/c1ccc(-c2ccc([N+](=O)[O-])cc2)o1)c1cccnc1	-14	-17	-9	8	-10	16	nt	nt
COc1ccc(CN2C(=O)c3ccccc3C(/C=N\OCc3ccc(C)cc3)C2=O)cc1 (stereo unspecified)	-33	20	-6	13	-2	1	nt	nt
CCCC(=O)Nc1ccc(C(=O)N/N=C2\CC(=O)CC(C)(C)C2)cc1	14	-18	2	-8	-3	39*	-3	3
SMILES	UBC13 inh	Apaf-1 inh	ZTA counter	PfG6PD inh	EBNA-1 inhibitor	PfM18AAP inh-1	PfM18AAP inh-2	CTSL1 counter
CN(C)S(=O)(=O)c1cccc(C(=O)C2=C3SC=C(c4ccccc4)N3CC2)c1	-2	0	7	41	12	34*	-13	-4
CC1CCN(S(=O)(=O)c2ccc(S(=O)(=O)N3CCC4(CC3)OCCO4)cc2)CC1	13	1	3	19	1	-7	nt	nt
CC(=O)C1=C(c2ccccc2)NC(=S)NC1c1ccc(O)c(O)c1 (stereo unspecified)	-6	-2	-6	-15	-5	74*	68*	5
COc1cc2c(cc1Cl)/C(=C\CCN(C)C)c1ccccc1S2	25	10	0	-9	-11	2	nt	nt
Nc1cc2c(cc1O)CCCC2	-11	8	-8	22	-1	33*	58*	1
COc1ccc(C(=O)NC(=O)CSc2nc3nc(C)cc(C)n3n2)cc1	9	-7	nt	18	nt	nt	nt	nt
O=C(CSc1ccccn1)N1CCN(C(=O)CSc2ccccn2)CC1	4	-1	-9	13	-2	nt	nt	nt
Cc1cc(O)c2/c(=N\N)c(-c3csc(C)n3)coc2c1	0	-17	4	37	13	71*	48*	-1
CC1=C([N+](=O)[O-])C(c2ccc(O)c(O)c2)NC(=O)N1 (stereo unspecified)	4	9	14	8	10	84*	81*	-4
CN(C)c1ccc(CNc2ncn[nH]2)cc1	2	-7	0	-6	-11	37*	-9	-1
CCn1c(/C=N/n2cnnc2)nc2ccccc21	6	-24	-1	6	-9	48*	-42	-5
O=C(Cc1ncn[nH]1)NCCc1ccccc1	-1	-6	2	-22	1	32*	40*	2
C/C(=N\Nc1nc2ccccc2c(=O)n1O)c1ccco1	-3	8	-10	38	-20	38*	7	-2
NNc1nc2ccccc2c(=O)n1Cc1ccccc1	7	-1	-14	51	-17	54*	39*	3
CN(CC(=O)NCc1ccncc1)S(=O)(=O)c1ccc2ccccc2c1	3	0	5	6	5	2	nt	nt
Brc1ccc2nc(CSc3ncn[nH]3)cn2c1	-9	9	4	4	-1	66*	30*	3
Cc1ccc(S(=O)(=O)N/N=C/c2ccc(O)c(O)c2)cc1[N+](=O)[O-]	-3	-4	16	2	-3	54*	45*	4
CC(=O)C1(C)C(=O)N(c2ccc(C)cc2)C(=O)N1c1ccc(C)cc1 (stereo unspecified)	nt	nt	nt	2	nt	nt	nt	nt
COc1c2c(cc3oc(CO[C@@H]4O[C@H](CO)[C@@H](O)[C@H](O)[C@H]4O)cc(=O)c13)O[C@H](C(C)(C)O)C2	2	1	nt	-17	nt	nt	nt	nt
